In one data set the test system is Staphylococcus aureus. As to the kind of experiment: Antimicrobial activity against methicillin-resistant Staphylococcus aureus after 18 to 24 hrs in aerobic condition by two-fold serial dilutions method. The format is functional. The essentials: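 Strains grown on LB at 37 °C aerobically, then in Mueller-Hinton broth overnight at 200 rpm and brought to log phase (OD600 ~0.6). About 10^5 bacteria/mL exposed to two-fold serial dilutions 0–500 µM, DMSO 0.2% final as control. Aerobic incubation at 37 °C for 18–24 h; OD600 read; MIC = lowest concentration inhibiting visible growth. n = 3.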

A further data set has as its system Pseudomonas aeruginosa. Nature of the data set: Antimicrobial activity against Pseudomonas aeruginosa after 18 to 24 hrs in aerobic condition by two-fold serial dilutions method. The data set is classed as functional. The procedure, abridged:
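Colonies grown overnight (~16 h) in Mueller-Hinton broth at 37 °C, 200 rpm, diluted 1/100 and grown to log phase (OD600 ~0.6), then diluted to ~10^5 bacteria/mL. Exposed to 0 to 500 µM in 1:2 series (0.2% DMSO final control), aerobic, 37 °C, 18–24 h. OD600 read; MIC = lowest concentration without visible growth; n = 3.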

The next data set deals with IMR-90. Nature of the data set: Cytotoxicity against human IMR90 cells assessed as reduction in cell viability after 48 hrs by Resazurin dye-based assay. To be noted: for IC50: Homo sapiens, IMR-90, 48 h; for Activity: human, imr-90, 48 h. The procedure, abridged:
(§1)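 Normal human lung epithelial (BEAS-2B) and lung fibroblast (IMR-90) cells were grown in DMEM with 10% FCS. Cells were seeded at ~10^4/well, grown to confluence (48–72 h), then exposed to increasing concentrations for 48 h at 37 °C, 5% CO2, with 0.2% DMSO as control. Resazurin was added for 4 h and fluorescence read at 530/590 nm. Viability was normalized to DMSO wells and IC50 calculated.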

The test system of the next data set is BEAS-2B. Nature of the data set: Cytotoxicity against human BEAS2B cells assessed as reduction in cell viability after 48 hrs by Resazurin dye-based assay. To be noted: for IC50: Homo sapiens, BEAS-2B; for Activity: human, beas-2b. The procedure, abridged:
as §1
Background: Resazurin is reduced to fluorescent resorufin, in cell work by metabolically active cells.

≈ marks a conversion by molar mass, not a printed value.

The term MIC denotes the lowest concentration that inhibits growth of the organism. A lower MIC goes with a more susceptible organism. A word on the IC50: it is the point on the concentration scale where inhibition reaches its midpoint.

For `CC(C)(C)c1ccc(/C=C2\Oc3cccc(O)c3C2=O)cc1`, the MIC in the data set with Staphylococcus aureus and with Pseudomonas aeruginosa was > 500 µM throughout.

Take `CN1CCN(c2ccc(/C=C3\Oc4cccc(O)c4C3=O)cc2)CC1`: the MIC against Staphylococcus aureus and in the data set on Pseudomonas aeruginosa was > 500 µM each time.

Consider `O=C1/C(=C/c2ccc(O)cc2)Oc2cc(O)ccc21`, for which the MIC with Staphylococcus aureus and in the data set on Pseudomonas aeruginosa was > 500 µM each time.

On to `COc1cc(OC)c2c(c1)O/C(=C\c1ccccc1O)C2=O`, for which the minimum inhibitory concentration (MIC) against Staphylococcus aureus and against Pseudomonas aeruginosa was > 500 µM each time.

In the case of `O=C(O)c1ccc(/C=C2\Oc3c(O)cccc3C2=O)cc1`, the MIC against Staphylococcus aureus and against Pseudomonas aeruginosa was > 500 µM throughout.

In the case of `O=C1/C(=C/c2cccc(O)c2)Oc2cc(O)ccc21`, the MIC with Staphylococcus aureus and against Pseudomonas aeruginosa was > 500 µM throughout.

Consider `O=C1/C(=C/c2ccc(O)cc2)Oc2cc(O)cc(O)c21`, for which the MIC in the data set with Staphylococcus aureus is 62.5 to 125 µM (≈ 16.9 to 33.8 µg/mL); in the data set on Pseudomonas aeruginosa, > 500 µM.

As to `O=C1/C(=C/c2cccc(O)c2O)Oc2c(O)cccc21`, the results for the minimum inhibitory concentration (MIC) in the data set on Staphylococcus aureus and in the data set with Pseudomonas aeruginosa were 250 µM (≈ 67.6 µg/mL) and > 500 µM, respectively.

Consider `O=C1/C(=C/c2ccccc2)Oc2cccc(O)c21`, for which the MIC in the data set with Staphylococcus aureus and against Pseudomonas aeruginosa was > 500 µM each time.

In the case of `O=C1/C(=C/c2cc(O)c(O)c(O)c2)Oc2c(O)cccc21`, the MIC against Staphylococcus aureus is 125 to 250 µM (≈ 35.8 to 71.6 µg/mL); in the data set with Pseudomonas aeruginosa it was > 500 µM.

Consider `CCc1ccc(/C=C2\Oc3cccc(O)c3C2=O)cc1`, for which the MIC in the data set with Staphylococcus aureus is 62.5 to 125 µM (≈ 16.6 to 33.3 µg/mL); against Pseudomonas aeruginosa, > 500 µM.

Consider `O=C1/C(=C/c2ccc(O)cc2)Oc2ccccc21`, for which the MIC with Staphylococcus aureus and with Pseudomonas aeruginosa was > 500 µM in each case.

For `COc1cc(OC)c2c(c1)O/C(=C\c1ccc(C)cc1C)C2=O`, the minimal inhibitory concentration (MIC) in the data set on Staphylococcus aureus and in the data set on Pseudomonas aeruginosa was > 500 µM throughout.

As to `O=C1/C(=C/c2ccccc2O)Oc2cc(O)ccc21`, the MIC in the data set with Staphylococcus aureus and in the data set on Pseudomonas aeruginosa was > 500 µM throughout.

Turning to `COc1cc(OC)c(/C=C2\Oc3cccc(O)c3C2=O)c(OC)c1`, the MIC with Staphylococcus aureus is 250 µM (≈ 82.1 µg/mL); in the data set on Pseudomonas aeruginosa, > 500 µM.

On to `O=C1/C(=C/c2ccc(O)c(O)c2)Oc2cccc(O)c21`, for which the minimum inhibitory concentration (MIC) against Staphylococcus aureus is 125 to 250 µM (≈ 33.8 to 67.6 µg/mL); against Pseudomonas aeruginosa it was > 500 µM.

As to `O=C1/C(=C/c2ccc(O)c(O)c2)Oc2c(O)cccc21`, the MIC was 125 to 250 µM (≈ 33.8 to 67.6 µg/mL) with Staphylococcus aureus and > 500 µM in the data set with Pseudomonas aeruginosa.

As for `COc1ccc2c(c1)O/C(=C\c1ccc(OC)c(OC)c1)C2=O`, the MIC against Staphylococcus aureus and against Pseudomonas aeruginosa was > 500 µM each time.

In the case of `COc1ccc(/C=C2\Oc3cc(OC)cc(OC)c3C2=O)c(OC)c1`, the MIC against Staphylococcus aureus and against Pseudomonas aeruginosa was > 500 µM in each case.

For the compound `CCCCc1ccc(/C=C2\Oc3cc(OC)cc(OC)c3C2=O)cc1`, the MIC against Staphylococcus aureus and in the data set on Pseudomonas aeruginosa was > 500 µM each time.

Turning to `COc1cccc(OC)c1/C=C1\Oc2cccc(O)c2C1=O`, the results for the MIC against Staphylococcus aureus and against Pseudomonas aeruginosa were 250 µM (≈ 74.6 µg/mL) and > 500 µM, respectively.

Regarding `Cc1ccc(/C=C2\Oc3cccc(O)c3C2=O)c(C)c1`, the MIC with Staphylococcus aureus and with Pseudomonas aeruginosa was > 500 µM each time.

Turning to `O=C1/C(=C/c2ccccc2)Oc2c(O)cccc21`, the MIC in the data set with Staphylococcus aureus and in the data set on Pseudomonas aeruginosa was > 500 µM each time.

On to `CC(C)c1ccc(/C=C2\Oc3cccc(O)c3C2=O)cc1`, for which the MIC in the data set with Staphylococcus aureus and with Pseudomonas aeruginosa was > 500 µM each time.

Regarding `CCCCc1ccc(/C=C2\Oc3cc(O)cc(O)c3C2=O)cc1`, the minimum inhibitory concentration (MIC) in the data set on Staphylococcus aureus was 15.6 to 31.2 µM (≈ 4.84 to 9.7 µg/mL); in the data set on Pseudomonas aeruginosa, > 500 µM. Moreover, the concentration for half-maximal inhibition (IC50) in the data set on IMR-90 amounted to 80 µM; in the data set with BEAS-2B, 90 µM. For the same compound, the Activity result in the data set with IMR-90 and in the data set on BEAS-2B was “Dose-dependent effect” throughout.

As for `CCCCc1ccc(/C=C2\Oc3cccc(O)c3C2=O)cc1`, the MIC against Staphylococcus aureus and in the data set on Pseudomonas aeruginosa was > 500 µM in each case.

In the case of `O=C1/C(=C/c2ccccc2)Oc2ccccc21` [(Z)-AURONE], the MIC in the data set on Staphylococcus aureus and against Pseudomonas aeruginosa was > 500 µM each time.

For `O=C1/C(=C/c2ccc(C3CCCCC3)cc2)Oc2cc(O)cc(O)c21`, the MIC against Staphylococcus aureus is 7.8 µM (≈ 2.62 µg/mL); against Pseudomonas aeruginosa, > 500 µM. Further, the concentration for half-maximal inhibition (IC50) in the data set on IMR-90 was found to be 31 µM; in the data set with BEAS-2B it was 33 µM. Further, the Activity entry in the data set on IMR-90 and in the data set on BEAS-2B was “Dose-dependent effect” in each case.

For the compound `CN1CCN(c2ccc(/C=C3\Oc4cc(O)ccc4C3=O)cc2)CC1`, the minimum inhibitory concentration (MIC) in the data set with Staphylococcus aureus and against Pseudomonas aeruginosa was > 500 µM throughout.

As to `O=C1/C(=C/c2cccc(O)c2)Oc2cc(O)cc(O)c21`, the minimal inhibitory concentration (MIC) in the data set with Staphylococcus aureus was 125 to 250 µM (≈ 33.8 to 67.6 µg/mL); against Pseudomonas aeruginosa it was > 500 µM.

Regarding `O=C1/C(=C/c2ccc(O)cc2)Oc2cccc(O)c21`, the figures for the MIC in the data set with Staphylococcus aureus and with Pseudomonas aeruginosa were 125 to 250 µM (≈ 31.8 to 63.6 µg/mL) and > 500 µM, respectively.

These data come from ChEMBL document CHEMBL4400513, “Aurone derivatives as promising antibacterial agents against resistant Gram-positive pathogens” (Eur J Med Chem, 2019).
